Bioassay records from PubChem.
CHO parental Ca – counter-screen for OX1R antagonists: effect in parental CHO cells; inhibition, % at 5.6 µM; hit rate 0.63% among 330,000; parental CHO-K1, ATP-induced calcium, Fluo-8 fluorescence;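 active = inhibition above that plate's mean sample inhibition plus 3 SD, cut at about 26% in these data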
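material = parental CHO cells | also added = ATP as calcium-mobilizing challenge | dosing = single point at 5.6 µM | detection = intracellular calcium via Fluo-8 no-wash fluorescent dye | read-out = % inhibition | benchmarks = low control ATP plus DMSO, high control DMSO only | repeats = one well per compound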
TRPN1 ag – zebrafish TRPN1 (NompC) channel agonism; HEK293 zebrafish TRPN1-YFP, Fluo-8 calcium fluorescence; 100% = response to 87 µM carbachol; AID 1424; hit rate 0.18% among 220,000; activation, % at 3 µM;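 active = activation above its plate's cutoff, the mean activation of test wells on that plate plus 3 SD, cut at about 19% in these data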
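Assay system: Zebrafish TRPN1-YFP in HEK293 cells | Incubation: Dye loading 1 h at 37 °C, then 30 min room temperature | Measured by: Kinetic Fluo-8 fluorescence, ex 470-495, em 515-575 nm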
OX1R antag-1 – human HCRTR1 antagonism; O43613; CHO/OX1R cells, Fluo-8 calcium fluorescence, orexin A; inhibition, % at 5 µM; hit rate 0.43% among 330,000; AID 434989;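 active = inhibition above its plate's threshold, mean inhibition of all tested compounds on the plate plus 3 SD, cut at about 37% in these data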
Target sequence (O43613 whole entry, looked up): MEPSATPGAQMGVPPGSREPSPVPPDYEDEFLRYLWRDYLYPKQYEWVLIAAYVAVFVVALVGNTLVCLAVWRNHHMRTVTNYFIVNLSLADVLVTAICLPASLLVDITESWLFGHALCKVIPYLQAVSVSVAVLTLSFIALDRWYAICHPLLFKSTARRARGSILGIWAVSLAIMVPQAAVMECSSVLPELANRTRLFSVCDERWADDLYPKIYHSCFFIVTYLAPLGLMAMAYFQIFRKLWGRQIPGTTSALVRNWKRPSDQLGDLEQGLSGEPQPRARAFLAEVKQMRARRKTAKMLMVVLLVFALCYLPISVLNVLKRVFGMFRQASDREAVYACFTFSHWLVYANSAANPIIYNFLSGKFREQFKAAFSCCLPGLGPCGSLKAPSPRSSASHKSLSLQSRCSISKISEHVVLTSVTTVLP
OX1R antag-2 – blocks the human orexin 1 receptor | O43613 | OX1R-expressing cells, FRET antagonist read-out | inhibition, % at 6.6 µM | hit rate 1.8% among 330,000 | AID 485270; in the data active = inhibition mostly above about 38%, no sharp cut-off; inactive = mostly below about 40%
TRPML3 ag – agonists of human TRPML3 channel. HEK293 TRPML3-YFP, Fluo-8 calcium fluorescence; 100% = the carbachol control signal. AID 1448. activation, % at 3 µM. hit rate 0.29% among 220,000;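 active = activation above its plate's cutoff, the mean activation of the plate's test wells plus 3 SD, cut at about 12% in these data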
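Material: HEK293 cells stably carrying human TRPML3-YFP; compound dosing: single dose, 3 µM final nominal compound, 0.3% DMSO final; incubation: 1-h 37 °C dye load, 5-s basal, 120-s post-compound reads; technique: Fluo-8 intracellular calcium fluorescence, excitation 470-495 nm, emission 515-575 nm; read-out basis: percent activation from peak-to-basal fluorescence ratio, scaled between DMSO and carbachol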
GPR7 antag – blocks human GPR7 receptor signaling; hit rate 1.1% among 290,000; P48145; inhibition, % at 4.4 µM; GPR7-expressing cells, fluorescence antagonist assay; in the data active = inhibition above about 16%, passing the limit was not always enough;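 also: cells stimulated with the agonist NPW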
Target sequence (P48145 whole entry, looked up): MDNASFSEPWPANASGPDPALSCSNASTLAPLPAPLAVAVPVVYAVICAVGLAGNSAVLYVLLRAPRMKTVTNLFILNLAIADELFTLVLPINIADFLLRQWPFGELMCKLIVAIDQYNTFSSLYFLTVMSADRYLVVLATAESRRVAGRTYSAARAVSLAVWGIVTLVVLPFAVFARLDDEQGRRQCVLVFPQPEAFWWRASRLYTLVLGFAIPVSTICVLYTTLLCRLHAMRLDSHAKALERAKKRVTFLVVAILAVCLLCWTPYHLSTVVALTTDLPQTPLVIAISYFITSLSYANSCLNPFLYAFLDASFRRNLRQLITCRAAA
GPR7 antag cf – human GPR7 antagonism, confirmation assay. shares compounds with GPR7 antag. GPR7-expressing cells, calcium fluorescence antagonist mode. inhibition, % at 4.4 µM. hit rate 52% among 2,400. AID 1952; in the data active = inhibition above about 24%;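 also: stimulated with the GPR7 agonist NPW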
MCHR1 antag – counter-screen for GPR7 antagonists: antagonists of human MCHR1 | shares compounds with GPR7 antag | MCHR1-expressing cells, fluorescence antagonist assay | inhibition, % at 4.4 µM | hit rate 62% among 2,400 | AID 2148; in the data active = inhibition above about 22%
Each line names hits and unclear results; the compound was inactive in the other large screens (follow-up assays come after a bar, where shown). A selection: hits, their analogues and other compounds. The true share with any hit is near 3.2%.

COc1cc(OC)cc(N2C(=O)CSCC2=O)c1	none
CC(C)(C)NC(=O)C[C@H]1C[C@H](C(=O)N2CCCCC2)[C@@]2(C)c3[nH]c4ccc(Cl)cc4c3CCN2C1=O	none (no result: TRPN1 ag, TRPML3 ag, GPR7 antag)
COc1cccc(NC(=O)c2cnsn2)c1	GPR7 antag 25 | GPR7 antag cf inactive | MCHR1 antag inactive
CCOC(=O)CCc1c(C)c2ccc(OCC)c(C)c2oc1=O	GPR7 antag 32 | GPR7 antag cf 42 | MCHR1 antag 30
O=C(NC12CC3CC(CC(C3)C1)C2)OCCNC1CCCCC1	GPR7 antag 26 | GPR7 antag cf inactive | MCHR1 antag inactive
Cc1ccc(-c2noc(=O)n2CC(=O)Nc2ccc(S(=O)(=O)NC3CC3)cc2)cc1	GPR7 antag 23 | GPR7 antag cf 47 | MCHR1 antag 30
Cc1ccc(NC(=S)NC(=O)Cc2ccccc2)c(O)c1	GPR7 antag 29 (no result: CHO parental Ca, TRPN1 ag, OX1R antag-1, OX1R antag-2, TRPML3 ag) | GPR7 antag cf 42 | MCHR1 antag 29
CCN1CCN(c2c(Cl)cccc2NC(=O)c2ccc([N+](=O)[O-])o2)CC1	OX1R antag-2 56, GPR7 antag 28 (no result: TRPN1 ag, TRPML3 ag) | GPR7 antag cf 34 | MCHR1 antag 34
Cc1cc(NC2CCCCC2)nc(NCc2ccccc2)n1	CHO parental Ca 36, GPR7 antag 24 | GPR7 antag cf 51 | MCHR1 antag 81
N#Cc1nc(COc2ccc(F)cc2)oc1N1CCN(Cc2ccccc2)CC1	GPR7 antag 35 | GPR7 antag cf 33 | MCHR1 antag 52
CCOc1cc(/C=C2\NC(=O)NC2=O)ccc1OC(C)C(=O)O (stereo unspecified)	OX1R antag-2 42, GPR7 antag 32 (no result: TRPN1 ag, TRPML3 ag) | GPR7 antag cf inactive | MCHR1 antag inactive
CN(C)C(CNC(=O)c1ccc(NS(=O)(=O)c2ccc(F)cc2)cc1)c1ccco1 (stereo unspecified)	none (no result: TRPN1 ag, TRPML3 ag, GPR7 antag)
CCS(=O)(=O)n1nc(-c2ccccc2)cc1N	none
CN(C)S(=O)(=O)N1CCC(Oc2ccc(C(=O)NC3Cc4ccccc4C3)cc2)CC1	GPR7 antag 51 (no result: TRPN1 ag, TRPML3 ag) | GPR7 antag cf 66 | MCHR1 antag 75
O=C(c1ccc(CNS(=O)(=O)c2ccc(Br)cc2)cc1)N1CCCCCC1	none (no result: TRPN1 ag, TRPML3 ag)
CC(=O)Nc1ccc(NC(=O)C(C)OC(=O)C23CC4CC(CC(Cl)(C4)C2)C3)cc1 (stereo unspecified)	none (no result: TRPN1 ag, TRPML3 ag, GPR7 antag)
COc1ccccc1CNC(=O)CN(C)Cc1ccc(SC)cc1	GPR7 antag 26 (no result: TRPN1 ag, TRPML3 ag) | GPR7 antag cf 37 | MCHR1 antag 36
O=C(N/N=C/c1cccc([N+](=O)[O-])c1)c1cccc2cc[nH]c12	none
CS(=O)c1nc(-c2ccc(Br)cc2)cc(-c2ccccc2)c1C#N (stereo unspecified)	CHO parental Ca 84, OX1R antag-1 81, GPR7 antag 54 | GPR7 antag cf 97 | MCHR1 antag 101
N#CC(=C=[N-])c1nc2ccccc2nc1-[n+]1cccc(NC(=O)c2ccccc2)c1	none
CN(Cc1cccc(Cl)c1)C(=O)C1CCC(=O)N(C2CC2)C1 (stereo unspecified)	GPR7 antag 23 (no result: TRPN1 ag, TRPML3 ag) | GPR7 antag cf inactive | MCHR1 antag inactive
COc1ccc2[nH]c(=O)c(CN(C(=O)c3ccccn3)C3CCCCC3)cc2c1	GPR7 antag 23 | GPR7 antag cf inactive | MCHR1 antag inactive
CCC1CCCCN1C(=O)CCNS(=O)(=O)c1ccc2c(c1)oc(=O)n2C (stereo unspecified)	none (no result: TRPN1 ag, TRPML3 ag)
COC(=O)/C(=C\Nc1ccc(Cl)cc1Cl)NC(=O)c1ccc(OC)cc1	none
COc1ccc(CCNC(=O)CC2Nc3cc(C)c(C)cc3NC2=O)cc1OC (stereo unspecified)	none
Cc1cccn2cc(-c3ccccc3)nc12	none
COc1ccc(C(=O)NCCc2ccccc2)cc1[N+](=O)[O-]	GPR7 antag 31 (no result: TRPN1 ag, TRPML3 ag) | GPR7 antag cf inactive | MCHR1 antag inactive
Nc1n[nH]c(N)c1N=Nc1cccc(C(F)(F)F)c1	GPR7 antag 41 (no result: TRPN1 ag, TRPML3 ag) | GPR7 antag cf 38 | MCHR1 antag 36
CCOC(=O)CNC(=O)c1cc(-c2ccccn2)nc2c(C)c(Cl)ccc12	none
CC(NC(=O)Cn1c(NCCO)nc2ccccc21)C1CC2CCC1C2 (stereo unspecified)	GPR7 antag 33 | GPR7 antag cf 27 | MCHR1 antag inactive
CC(NC(=S)Nc1ccc(F)cc1)C(c1cccs1)N1CCOCC1 (stereo unspecified)	GPR7 antag 23 | GPR7 antag cf inactive | MCHR1 antag inactive
CCOc1ccc(C(=O)C(CN2CCOCC2)c2ccccc2)cc1 (stereo unspecified)	none
Cc1nc(-c2cccc(NC(=O)c3ccc(-n4nccc4C)cc3)c2)cs1	none (no result: TRPN1 ag, TRPML3 ag, GPR7 antag)
COc1ccc(C(C)NC(=S)NCc2ccc(F)cc2)cc1OC (stereo unspecified)	none (no result: TRPN1 ag, TRPML3 ag)
CCCc1ccc(C(C)NC(=S)NCc2ccc(F)cc2)cc1 (stereo unspecified)	CHO parental Ca 33, GPR7 antag 59 (no result: TRPN1 ag, TRPML3 ag) | GPR7 antag cf 79 | MCHR1 antag 93
Cc1cc2oc(=O)ccc2cc1[N+](=O)[O-]	none (no result: TRPN1 ag, TRPML3 ag)
COc1cccc(-n2ccnc2SCC(=O)Nc2ccccc2)c1	none
CCN(c1ccccc1)S(=O)(=O)c1ccc(C(=O)N2CCN(c3ccccc3)CC2)cc1	none (no result: TRPN1 ag, TRPML3 ag, GPR7 antag)
CCCc1nnc(SCC(=O)NC2CCCC2)n1CCOC	none (no result: TRPN1 ag, TRPML3 ag)
COc1ccc(Cl)c(N2CCN(CCCNC(=O)Nc3ccc(C)cc3)CC2)c1	GPR7 antag 31 | GPR7 antag cf inactive | MCHR1 antag 42
O=C(Nc1ccc(Cl)cc1)Nc1cc([N+](=O)[O-])ccc1F	none
COc1ccc(Cl)cc1N(C(=O)c1ccco1)C(C(=O)NC1CCCC1)c1cccnc1 (stereo unspecified)	GPR7 antag 23 (no result: TRPN1 ag, TRPML3 ag) | GPR7 antag cf inactive | MCHR1 antag inactive
COCCN(Cc1ccccc1)C(=S)Nc1ccc(Cl)cc1	none
O=P(c1ccccc1)(c1ccccc1)c1cc(Br)cc(Br)c1OCCO	none (no result: TRPN1 ag, TRPML3 ag)
CCOc1ccc([N+](=O)[O-])c(N)c1	GPR7 antag 28 | GPR7 antag cf inactive | MCHR1 antag inactive
CCC1(C)N([O-])C(C)=C(c2ccccc2)[N+]1=O (stereo unspecified)	GPR7 antag 28 | GPR7 antag cf inactive | MCHR1 antag inactive
Cc1nn2c(NCCCN(C)C)c3c(nc2c1-c1ccccc1)CCCC3	GPR7 antag 30 | GPR7 antag cf inactive | MCHR1 antag 23
CC(C)(C)C(=O)Oc1cccc(Nc2ncnc3ccccc23)c1	none (no result: TRPN1 ag, TRPML3 ag)
N#Cc1nc(COc2ccc(F)cc2)oc1N1CCC(Cc2ccccc2)CC1	GPR7 antag 30 | GPR7 antag cf 48 | MCHR1 antag 47
